In ChEMBL document CHEMBL3112533, “Synthesis of novel, peptidic kinase inhibitors with cytostatic/cytotoxic activity” (Bioorg Med Chem, 2014) one finds inhibition and IC50 data, which are given here for 18 molecules.

The species named for one test is Homo sapiens. Put plainly: Inhibition of MEK/ERK1 (unknown origin) using MBP/[gamma-32P]ATP as substrate after 10 mins by scintillation counting. A digest of the protocol:
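Compound at 10–150 μM in MOPS pH 7.2 buffer with β-glycerophosphate, EGTA, orthovanadate and DTT. [γ-32P]ATP at 10 μCi/reaction, 10 min at 30°C. Phosphorylated MBP was captured on P81 paper and counted by scintillation. Run in quadruplicate and given as % of no-compound control.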

Test [1] can be described thus: Cytotoxicity against mouse RAS-3T3 cells by crystal violet assay. In kind it is functional, cell-based. Conditions: NIH3T3. An outline of the steps: (§1)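 Parental NIH-3T3 fibroblasts and Ha-Ras-transfected RAS-3T3 cells were grown in DMEM with 10% FBS, […] and antibiotic-antimycotic at 37°C in 5% CO2. Growth retardation/cytotoxicity was read by crystal violet staining. Compounds came from 10 mM DMSO stocks.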

The subject of the next test is NIH3T3. The test is described as follows: Cytotoxicity against mouse NIH/3T3 cells by crystal violet assay. Type of test: cell-based. An outline of the steps:
as §1

Test [2] deals with Platelet-derived growth factor receptor beta (Homo sapiens) (UniProt P09619). Put plainly: Inhibition of PDGFRbeta (unknown origin) at 10 uM. A digest of the protocol:
(§2)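 ADP-Glo luminescent kinase assay. Inhibitor at 10 μM was preincubated with kinase (1 ng) for 10 min at 25°C. Substrate (10–60 μM) and ATP (25 μM) were then added and the mix incubated 1 h at 24°C. ADP-Glo reagent was added for 40 min, then detection reagent for 30 min, and luminescence was read. Activity is given as % of uninhibited kinase. Mean ± SD of 2 independent experiments.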

In test [3] the target is Tyrosine-protein kinase JAK2 (Homo sapiens) (UniProt O60674). Put plainly: Inhibition of JAK2 (unknown origin) at 10 uM. A digest of the protocol: as §2
For test [4], the target named is ALK tyrosine kinase receptor (Homo sapiens) (UniProt Q9UM73). The test is described as follows: Inhibition of ALK (unknown origin) at 10 uM. A digest of the protocol: as §2
Test [5] concerns RAS-3T3. The test is described as follows: Inhibition of MEK-mediated ERK1/2 phosphorylation in mouse RAS-3T3 cells at 40 uM by Western-blot analysis. In kind it is cell-based. A digest of the protocol: (§3)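 RAS-3T3 cells were starved overnight in 2% FBS, then given 10% FBS medium with compound for 4 h. Cells were lysed in Triton X-100/Tris/EDTA/NaCl buffer with protease inhibitors. 50 μg of protein was run on 10% SDS-PAGE and blotted to nitrocellulose, with loading checked by Ponceau. Blots were probed with anti-pERK and anti-total ERK antibodies and detected by HRP chemiluminescence. Untreated cells were controls.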

Test [6] has as its system RAS-3T3. The test is described as follows: Inhibition of MEK-mediated ERK1/2 phosphorylation in mouse RAS-3T3 cells at 40 uM by ELISA. Type of test: cell-based. An outline of the steps:
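RAS-3T3 cells were pre-starved overnight in 2% FBS, then treated with compound in 10% FBS medium for 4 h. Lysates were assayed with a pERK1/2-specific sandwich ELISA and absorbance read at 405 nm. Untreated cells were controls.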
On the technique in general: ELISA stands for enzyme-linked immunosorbent assay.

Test [7] deals with T1, Aurora kinase A (Homo sapiens) (UniProt O14965).
T1 sequence (whole entry): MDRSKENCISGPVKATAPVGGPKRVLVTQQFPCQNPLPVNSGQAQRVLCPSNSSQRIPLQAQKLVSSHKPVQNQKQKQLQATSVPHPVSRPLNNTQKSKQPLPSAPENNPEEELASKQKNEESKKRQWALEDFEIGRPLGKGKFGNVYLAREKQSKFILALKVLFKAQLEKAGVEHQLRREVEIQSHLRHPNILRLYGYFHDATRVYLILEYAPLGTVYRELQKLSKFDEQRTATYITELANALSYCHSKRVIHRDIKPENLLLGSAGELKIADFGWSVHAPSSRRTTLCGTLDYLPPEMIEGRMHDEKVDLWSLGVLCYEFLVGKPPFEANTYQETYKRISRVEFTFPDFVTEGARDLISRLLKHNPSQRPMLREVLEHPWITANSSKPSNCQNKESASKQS
The test is described as follows: Inhibition of aurora-A (unknown origin) at 10 uM. A digest of the protocol: as §2

The target in test [8] is Tyrosine-protein kinase BTK (Homo sapiens) (UniProt Q06187). Put plainly: Inhibition of BTK (unknown origin) at 10 uM. A digest of the protocol: as §2
Tyrosine-protein kinase BTK (Homo sapiens), sequence (Q06187 whole entry): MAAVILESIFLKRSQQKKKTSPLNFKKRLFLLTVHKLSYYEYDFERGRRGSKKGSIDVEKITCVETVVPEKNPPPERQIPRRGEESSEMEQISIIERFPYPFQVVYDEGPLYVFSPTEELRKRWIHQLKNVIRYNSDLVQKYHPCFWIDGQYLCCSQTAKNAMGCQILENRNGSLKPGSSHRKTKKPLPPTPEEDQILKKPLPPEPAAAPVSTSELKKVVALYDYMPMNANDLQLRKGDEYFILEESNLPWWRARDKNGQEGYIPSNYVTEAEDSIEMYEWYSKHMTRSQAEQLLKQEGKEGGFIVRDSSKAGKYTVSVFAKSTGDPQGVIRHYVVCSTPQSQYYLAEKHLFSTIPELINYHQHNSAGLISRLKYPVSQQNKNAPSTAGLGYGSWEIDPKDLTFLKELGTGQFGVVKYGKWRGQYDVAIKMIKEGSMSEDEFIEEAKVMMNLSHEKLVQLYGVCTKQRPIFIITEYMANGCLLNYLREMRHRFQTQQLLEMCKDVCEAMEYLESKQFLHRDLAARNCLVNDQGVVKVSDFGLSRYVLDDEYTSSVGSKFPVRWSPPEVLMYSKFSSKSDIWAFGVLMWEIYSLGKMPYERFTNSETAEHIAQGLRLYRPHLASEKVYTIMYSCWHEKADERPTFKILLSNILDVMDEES
The target in test [9] is Serine/threonine-protein kinase pim-1 (Homo sapiens) (UniProt P11309). Put plainly: Inhibition of PIM1 (unknown origin) at 10 uM. An outline of the steps:
as §2

The target of test [10] is Epidermal growth factor receptor (Homo sapiens) (UniProt P00533). Put plainly: Inhibition of EGFR (unknown origin) at 10 uM. An outline of the steps:
as §2

Test [11] has as its target Insulin-like growth factor 1 receptor (Homo sapiens) (UniProt P08069). Put plainly: Inhibition of IGF1R (unknown origin) at 10 uM. An outline of the steps:
as §2

For test [12], the target named is Vascular endothelial growth factor receptor 2 (Homo sapiens) (UniProt P35968). Put plainly: Inhibition of KDR (unknown origin) at 10 uM. An outline of the steps: as §2
The subject of test [13] is RAS-3T3. The test is described as follows: Inhibition of MEK in mouse RAS-3T3 cells assessed as effect on unphosphorylated ERK1/2 at 40 uM by Western-blot analysis. In kind it is cell-based. An outline of the steps: as §3
Test [14] has as its target Receptor-type tyrosine-protein kinase FLT3 (Homo sapiens) (UniProt P36888). Put plainly: Inhibition of FLT3 (unknown origin) at 10 uM. An outline of the steps: as §2
Test [15] concerns the target T2, Tyrosine-protein kinase JAK3 (Homo sapiens) (UniProt P52333).
T2 sequence (whole entry): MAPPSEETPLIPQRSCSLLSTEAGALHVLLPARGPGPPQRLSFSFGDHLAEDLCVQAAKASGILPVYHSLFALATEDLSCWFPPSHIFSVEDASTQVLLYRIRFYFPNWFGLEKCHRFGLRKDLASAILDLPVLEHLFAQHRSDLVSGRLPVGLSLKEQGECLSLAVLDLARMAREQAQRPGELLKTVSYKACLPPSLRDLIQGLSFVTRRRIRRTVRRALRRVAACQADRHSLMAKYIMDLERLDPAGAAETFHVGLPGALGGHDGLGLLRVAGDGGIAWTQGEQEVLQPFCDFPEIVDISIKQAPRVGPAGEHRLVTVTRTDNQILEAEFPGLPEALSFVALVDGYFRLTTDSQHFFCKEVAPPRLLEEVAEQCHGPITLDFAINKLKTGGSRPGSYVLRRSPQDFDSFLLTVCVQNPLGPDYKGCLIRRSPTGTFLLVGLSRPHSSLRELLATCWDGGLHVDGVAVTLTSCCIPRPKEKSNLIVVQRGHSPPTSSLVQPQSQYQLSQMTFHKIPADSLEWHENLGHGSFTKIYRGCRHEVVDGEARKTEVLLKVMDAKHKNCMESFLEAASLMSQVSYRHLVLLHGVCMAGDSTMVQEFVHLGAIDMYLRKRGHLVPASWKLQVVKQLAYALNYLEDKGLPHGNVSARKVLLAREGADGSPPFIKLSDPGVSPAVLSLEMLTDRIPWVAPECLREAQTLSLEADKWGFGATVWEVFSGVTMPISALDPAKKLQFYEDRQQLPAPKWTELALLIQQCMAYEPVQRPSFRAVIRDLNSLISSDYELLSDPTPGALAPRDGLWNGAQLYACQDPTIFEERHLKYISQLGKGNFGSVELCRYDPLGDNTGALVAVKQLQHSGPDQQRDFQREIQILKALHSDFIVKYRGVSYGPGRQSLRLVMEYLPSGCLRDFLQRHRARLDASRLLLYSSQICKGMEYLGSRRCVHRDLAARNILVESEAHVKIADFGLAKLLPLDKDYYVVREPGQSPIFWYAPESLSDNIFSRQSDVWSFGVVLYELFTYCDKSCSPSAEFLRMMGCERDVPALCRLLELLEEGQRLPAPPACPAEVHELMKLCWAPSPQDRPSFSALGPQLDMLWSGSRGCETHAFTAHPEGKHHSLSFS
The test is described as follows: Inhibition of JAK3 (unknown origin) at 10 uM. An outline of the steps: as §2

Test [16] concerns the target TRAF2 and NCK-interacting protein kinase (Homo sapiens) (UniProt Q9UKE5). The test is described as follows: Inhibition of TNIK (unknown origin) at 10 uM. An outline of the steps: as §2
The target in test [17] is Mitogen-activated protein kinase 3 (Homo sapiens) (UniProt P27361). Put plainly: Competitive inhibition of activated ERK1 (unknown origin) using […] as substrate. An outline of the steps:
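Activated pERK1 (20 ng) with inhibitor held at 5 μM and MBP varied from 0.2 to 200 μg per reaction. Non-radioactive ATP at 0.2 μM. Remaining ATP was measured by luciferase luminescence, and activity was taken from ATP consumption. Controls lacked inhibitor but had matching MBP amounts. Mean ± SD from 3 independent experiments.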

Test [18] concerns the target Fibroblast growth factor receptor 2 (Homo sapiens) (UniProt P21802). Put plainly: Inhibition of FGFR2 (unknown origin) at 10 uM. An outline of the steps: as §2
Test [19] addresses Mitogen-activated protein kinase 3 (Homo sapiens) (UniProt P27361). The test is described as follows: Inhibition of activated ERK1 (unknown origin) using […] as substrate. An outline of the steps:
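Activated pERK1 (20 ng) with MBP (20 μg) and compound at final 0.05–5 μM. Non-radioactive ATP at 0.2 μM. Residual ATP was measured by luciferase luminescence, and relative activity was derived from ATP consumption versus compound-free control. Mean ± SD from 3 independent experiments.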

pIC50: −log10 of the molar value. Active and inactive are the calls of the source. The calls are words filed in the database; no cut-off is given here. Where only a bound is given, the exact number is not on record here.

Mitogen-activated protein kinase 3 (Homo sapiens), sequence (P27361 whole entry): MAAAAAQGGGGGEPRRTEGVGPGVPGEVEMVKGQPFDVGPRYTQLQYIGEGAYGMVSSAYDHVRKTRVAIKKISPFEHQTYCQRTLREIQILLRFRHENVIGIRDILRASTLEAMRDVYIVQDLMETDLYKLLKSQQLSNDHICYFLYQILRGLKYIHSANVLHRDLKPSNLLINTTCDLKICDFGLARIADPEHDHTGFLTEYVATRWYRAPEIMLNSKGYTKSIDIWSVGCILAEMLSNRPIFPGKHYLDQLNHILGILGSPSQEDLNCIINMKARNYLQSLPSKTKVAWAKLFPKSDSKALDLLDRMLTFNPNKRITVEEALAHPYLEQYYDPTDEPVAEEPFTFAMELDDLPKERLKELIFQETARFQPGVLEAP
Insulin-like growth factor 1 receptor (Homo sapiens), sequence (P08069 31-736 limits assumed): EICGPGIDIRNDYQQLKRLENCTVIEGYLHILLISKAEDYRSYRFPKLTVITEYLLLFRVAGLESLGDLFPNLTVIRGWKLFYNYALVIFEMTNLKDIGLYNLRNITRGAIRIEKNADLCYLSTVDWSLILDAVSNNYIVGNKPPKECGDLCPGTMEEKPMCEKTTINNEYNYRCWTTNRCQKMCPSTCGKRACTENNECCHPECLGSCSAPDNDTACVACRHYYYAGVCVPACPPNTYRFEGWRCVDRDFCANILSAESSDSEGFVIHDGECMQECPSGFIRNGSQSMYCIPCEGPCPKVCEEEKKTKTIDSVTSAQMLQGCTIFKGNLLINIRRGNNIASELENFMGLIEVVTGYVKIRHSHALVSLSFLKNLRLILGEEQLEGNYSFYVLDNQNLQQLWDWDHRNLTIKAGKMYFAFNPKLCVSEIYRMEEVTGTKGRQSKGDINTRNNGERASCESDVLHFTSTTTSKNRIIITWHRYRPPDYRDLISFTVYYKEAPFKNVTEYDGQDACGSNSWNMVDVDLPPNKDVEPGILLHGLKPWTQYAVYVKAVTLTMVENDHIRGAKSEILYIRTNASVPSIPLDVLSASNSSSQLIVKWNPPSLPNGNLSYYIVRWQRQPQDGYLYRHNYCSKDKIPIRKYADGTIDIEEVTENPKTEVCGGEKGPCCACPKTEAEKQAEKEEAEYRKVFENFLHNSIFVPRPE
Insulin-like growth factor 1 receptor (Homo sapiens), sequence (P08069 741-1367 limits assumed): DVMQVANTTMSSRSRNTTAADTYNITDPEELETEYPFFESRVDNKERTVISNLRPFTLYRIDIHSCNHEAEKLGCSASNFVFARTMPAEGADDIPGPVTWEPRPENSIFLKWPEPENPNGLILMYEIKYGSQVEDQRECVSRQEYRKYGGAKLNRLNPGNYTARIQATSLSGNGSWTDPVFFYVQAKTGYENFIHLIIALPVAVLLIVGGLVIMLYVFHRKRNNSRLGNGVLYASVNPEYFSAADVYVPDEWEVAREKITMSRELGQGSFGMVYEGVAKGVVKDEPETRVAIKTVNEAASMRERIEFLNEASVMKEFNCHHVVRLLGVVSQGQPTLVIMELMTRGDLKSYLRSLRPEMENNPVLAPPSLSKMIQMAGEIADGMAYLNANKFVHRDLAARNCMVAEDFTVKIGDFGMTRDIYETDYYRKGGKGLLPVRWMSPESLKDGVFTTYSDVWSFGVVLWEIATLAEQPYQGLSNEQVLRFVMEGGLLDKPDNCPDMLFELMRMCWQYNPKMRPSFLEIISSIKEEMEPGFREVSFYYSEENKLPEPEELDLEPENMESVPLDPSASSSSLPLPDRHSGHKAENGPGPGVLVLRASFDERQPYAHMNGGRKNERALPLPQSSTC
Platelet-derived growth factor receptor beta (Homo sapiens), sequence (P09619 whole entry): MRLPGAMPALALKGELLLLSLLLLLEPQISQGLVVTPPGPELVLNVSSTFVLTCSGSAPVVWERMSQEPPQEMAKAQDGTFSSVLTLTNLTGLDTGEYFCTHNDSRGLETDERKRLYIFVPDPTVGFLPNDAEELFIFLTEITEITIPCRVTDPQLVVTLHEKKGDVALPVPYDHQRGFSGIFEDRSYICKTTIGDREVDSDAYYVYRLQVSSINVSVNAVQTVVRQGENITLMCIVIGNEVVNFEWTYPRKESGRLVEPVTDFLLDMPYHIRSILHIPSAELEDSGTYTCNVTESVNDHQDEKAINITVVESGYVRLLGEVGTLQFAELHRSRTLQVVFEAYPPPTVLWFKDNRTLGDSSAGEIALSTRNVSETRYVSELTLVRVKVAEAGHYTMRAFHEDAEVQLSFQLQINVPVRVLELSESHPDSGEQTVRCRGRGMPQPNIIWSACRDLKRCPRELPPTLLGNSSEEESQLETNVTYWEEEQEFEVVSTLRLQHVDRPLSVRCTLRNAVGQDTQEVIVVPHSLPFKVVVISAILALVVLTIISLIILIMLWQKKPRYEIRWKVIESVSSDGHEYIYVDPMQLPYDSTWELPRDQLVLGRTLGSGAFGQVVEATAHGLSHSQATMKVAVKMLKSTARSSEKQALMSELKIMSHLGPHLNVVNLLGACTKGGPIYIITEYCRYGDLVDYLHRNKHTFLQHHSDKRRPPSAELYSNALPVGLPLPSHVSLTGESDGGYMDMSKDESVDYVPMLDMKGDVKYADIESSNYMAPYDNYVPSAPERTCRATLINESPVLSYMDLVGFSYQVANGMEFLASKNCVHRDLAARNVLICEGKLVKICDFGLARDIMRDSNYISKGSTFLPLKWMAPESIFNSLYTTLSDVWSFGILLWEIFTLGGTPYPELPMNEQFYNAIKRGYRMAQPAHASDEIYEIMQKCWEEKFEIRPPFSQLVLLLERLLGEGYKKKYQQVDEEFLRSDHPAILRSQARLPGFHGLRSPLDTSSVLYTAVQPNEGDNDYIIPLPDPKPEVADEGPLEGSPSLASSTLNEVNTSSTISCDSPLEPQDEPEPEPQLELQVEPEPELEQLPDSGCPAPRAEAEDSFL
Epidermal growth factor receptor (Homo sapiens), sequence (P00533 whole entry): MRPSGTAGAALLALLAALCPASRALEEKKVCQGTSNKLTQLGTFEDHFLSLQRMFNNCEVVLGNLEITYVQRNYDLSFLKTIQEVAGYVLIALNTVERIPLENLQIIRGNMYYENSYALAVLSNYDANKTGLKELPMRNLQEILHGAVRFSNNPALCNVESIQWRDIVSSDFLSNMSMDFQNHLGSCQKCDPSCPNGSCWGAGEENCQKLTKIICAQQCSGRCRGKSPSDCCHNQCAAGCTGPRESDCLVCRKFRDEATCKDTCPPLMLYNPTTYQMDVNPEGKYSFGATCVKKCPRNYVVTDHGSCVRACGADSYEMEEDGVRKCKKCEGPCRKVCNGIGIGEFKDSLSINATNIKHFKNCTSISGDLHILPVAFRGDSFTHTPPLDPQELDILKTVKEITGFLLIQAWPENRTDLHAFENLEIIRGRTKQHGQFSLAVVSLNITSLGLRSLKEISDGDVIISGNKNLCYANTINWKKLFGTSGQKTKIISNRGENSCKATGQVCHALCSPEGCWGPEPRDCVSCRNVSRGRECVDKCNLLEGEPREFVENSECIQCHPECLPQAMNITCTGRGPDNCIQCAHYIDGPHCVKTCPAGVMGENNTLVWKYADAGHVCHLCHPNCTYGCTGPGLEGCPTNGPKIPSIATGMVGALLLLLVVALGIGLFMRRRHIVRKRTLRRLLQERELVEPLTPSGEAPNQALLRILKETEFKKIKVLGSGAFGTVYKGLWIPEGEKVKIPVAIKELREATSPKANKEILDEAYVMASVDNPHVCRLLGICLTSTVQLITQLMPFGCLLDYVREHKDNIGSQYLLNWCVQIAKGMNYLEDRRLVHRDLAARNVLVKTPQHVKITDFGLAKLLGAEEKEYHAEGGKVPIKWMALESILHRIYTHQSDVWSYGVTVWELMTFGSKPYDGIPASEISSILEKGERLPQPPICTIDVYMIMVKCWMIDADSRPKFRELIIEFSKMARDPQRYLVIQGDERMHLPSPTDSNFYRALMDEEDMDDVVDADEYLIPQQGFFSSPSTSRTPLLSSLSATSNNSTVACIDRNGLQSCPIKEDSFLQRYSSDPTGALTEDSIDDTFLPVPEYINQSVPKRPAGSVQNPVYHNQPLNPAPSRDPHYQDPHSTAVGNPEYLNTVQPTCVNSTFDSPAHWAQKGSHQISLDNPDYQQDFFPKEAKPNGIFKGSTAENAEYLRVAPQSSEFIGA
Serine/threonine-protein kinase pim-1 (Homo sapiens), sequence (P11309 whole entry, looked up): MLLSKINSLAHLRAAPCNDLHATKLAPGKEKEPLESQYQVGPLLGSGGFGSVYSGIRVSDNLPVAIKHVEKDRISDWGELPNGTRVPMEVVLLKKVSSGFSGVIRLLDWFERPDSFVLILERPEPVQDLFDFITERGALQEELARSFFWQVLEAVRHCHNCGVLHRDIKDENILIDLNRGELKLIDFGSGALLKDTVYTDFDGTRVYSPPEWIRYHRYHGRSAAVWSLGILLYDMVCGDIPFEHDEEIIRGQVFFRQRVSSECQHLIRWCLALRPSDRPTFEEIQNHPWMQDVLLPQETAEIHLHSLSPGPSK

For the molecule `CCCCCCCCC[C@@H](NC(=O)CNC(=O)OCc1ccccc1)C(=O)NCc1ccc(OC)cc1`, the inhibition entry in the test listed under Homo sapiens is “Active”.

`CCCCCCCCC[C@H](NC(=O)CNC(=O)OCc1ccccc1)C(=O)NCc1ccc(OC)cc1`: the inhibition entry in the test listed under Homo sapiens is “Active”.

On to `CCCCCCCCCC(NC(=O)[C@H](CC(C)C)NC(=O)OCc1ccccc1)C(=O)NCc1ccc(OC)cc1` (mixture of isomers), for which the pIC50 in [1] is 4.30; in the test with NIH3T3, less than 3.70.

For the molecule `CCCCCCCCCC(NC(=O)[C@H](Cc1ccccc1)NC(=O)OCc1ccccc1)C(=O)NCc1ccc(OC)cc1` (mixture of isomers), the pIC50 was 4.17 in [1] and less than 3.70 with NIH3T3.

`CCCCCCCCCC(NC(=O)[C@H](C)NC(=O)OCc1ccccc1)C(=O)NCc1ccc(OC)cc1` (mixture of isomers): the pIC50 is 4.26 in [1] and 3.82 with NIH3T3.

For the molecule `CCCCCCCCCC(C(=O)NCc1ccc(OC)cc1)N(C)C(=O)CNC(=O)OCc1ccccc1` (racemic), the pIC50 (in test [1]; in the test with NIH3T3) was 4.52 throughout.

With `CCCCCCCC(NC(=O)CNC(=O)OCc1ccccc1)C(=O)NC1CCCCC1` (racemic), the pIC50 in test [1] is 4.52; in the test on NIH3T3, 4.40.

For the molecule `CCCCCCCC(NC(=O)CNC(=O)OCc1ccccc1)C(=O)NCc1ccccc1` (racemic), the pIC50 in [1] was 4.48; in the test with NIH3T3, 4.42.

As to `CCCCCCCC(NC(=O)CNC(=O)OCc1ccccc1)C(=O)NCCc1ccccc1` (racemic), the pIC50 in test [1] is 4.70; in the test on NIH3T3, 4.48.

Regarding `CCCCCCCC(NC(=O)CNC(=O)OCc1ccccc1)C(=O)NCc1ccc(OC)cc1` (racemic), the pIC50 (in [1]; in the test on NIH3T3) was 4.40 throughout.

Turning to `CCCCCCCC(NC(=O)CNC(=O)OCc1ccccc1)C(=O)NCc1ccc(OC)cc1OC` (racemic), the values for the pIC50 (in test [1]; in the test on NIH3T3) were 4.40 and 4.30, respectively.

For the molecule `COc1ccc(CNC(=O)C(Cc2ccccc2)NC(=O)CNC(=O)OCc2ccccc2)cc1` (racemic), the pIC50 (in test [1]; in the test with NIH3T3) was less than 4.00 each time.

Regarding `COc1ccc(CNC(=O)C(Cc2ccc(OC)cc2)NC(=O)CNC(=O)OCc2ccccc2)cc1` (racemic), the pIC50 (in [1]; in the test on NIH3T3) was less than 4.00 in each case.

Turning to `COc1ccc(CNC(=O)C(CCCCCNC(=O)OC(C)(C)C)NC(=O)CNC(=O)OCc2ccccc2)cc1` (racemic), the pIC50 (in test [1]; in the test with NIH3T3) was less than 4.00 each time.

Turning to `COc1ccc(CNC(=O)C(NC(=O)CNC(=O)OCc2ccccc2)C2CCCCC2)cc1` (racemic), the pIC50 in test [1] is 4.40; in the test on NIH3T3, 4.30.

`COc1ccc(CNC(=O)C(CC(C)C)NC(=O)CNC(=O)OCc2ccccc2)cc1` (racemic): the pIC50 (in test [1]; in the test on NIH3T3) was less than 4.00 in each case.

For `CCCCCCCCCC(NC(=O)CNC(=O)OCc1ccccc1)C(=O)NCc1ccc(OC)cc1` (racemic), the results for the pIC50 (in test [1]; in the test on NIH3T3) were 4.72 and 4.26, respectively. The inhibition entry in the test filed under Homo sapiens was “Dose-dependent effect”.

In the case of `CCCCCCCCCC(NC(=O)CNC(=O)OCc1ccccc1)C(=O)NCCc1ccccc1` (racemic), the inhibition entry in [2], in [3], in [4], in test [7], in [8] and in test [9] was “inactive” in each case. Further, the inhibition result (in test [10]; in [11]; in test [12]; in the test with RAS-3T3 [13]; in test [14]; in test [15]) was “inactive” each time. Also, the inhibition result in [16] and in [18] was “inactive” each time. The inhibition result (in the test with RAS-3T3 [5]; in test [17]) was “Active” in each case. For the same molecule, the inhibition in the test on RAS-3T3 [6] was 90%; in test [19] it was “Dose-dependent effect”.

As usually defined, the inhibition is the percentage by which the read-out fell short of the control. The term pIC50 denotes the negative decadic logarithm of the IC50, by convention in mol/L.
